Assay [1] can be described thus: Antioxidant activity assessed as superoxide scavenging activity by NBT reduction assay. The class given is functional. In a few lines: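 Superoxide radicals produced in vitro by a non-enzymatic system; scavenging followed by nitro blue tetrazolium photoreduction, read spectrophotometrically at 560 nm; activity given as the concentration giving 50% inhibition (IC50).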

The test system of assay [2] is Radical scavenging activity. The experiment in a line: Antioxidant activity assessed as DPPH free radical scavenging activity. The class given is functional. The method, boiled down: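 Scavenging measured as reduction of the coloured DPPH (1,1-diphenyl-2-picrylhydrazyl) radical in methanolic solution; activity given as IC50.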

In ChEMBL document CHEMBL1148841, “Synthesis, structural revision, and antioxidant activities of antimutagenic homoisoflavonoids from Hoffmanosseggia intricata” (Bioorg Med Chem Lett, 2007) one finds IC50 data, which are given here for 6 compounds.

`O=C1O[C@H]([C@@H](O)CO)C(O)=C1O` [ASCORBIC ACID]: the IC50 turned out to be 852 µM in assay [1] and 25.1 µM in assay [2].

As to `COc1ccc(/C=C2\COc3c(ccc(O)c3O)C2=O)cc1` [INTRICATINOL], the concentration for half-maximal inhibition (IC50) is 30.1 µM in assay [1] and 10.1 µM in assay [2].

Consider `O=C1/C(=C/c2ccc(O)c(O)c2)COc2c1ccc(O)c2O`, for which the half-maximal inhibitory concentration (IC50) in assay [1] was determined as 8.5 µM; in assay [2], 4.5 µM.

Turning to `COc1ccc(/C=C2\COc3c(ccc(OC)c3O)C2=O)cc1` [INTRICATIN], the IC50 in assay [1] and in assay [2] was over 200 µM each time.

In the case of `COc1ccc(O)c(C(C)(C)C)c1.COc1ccc(O)cc1C(C)(C)C` [BUTYLATED HYDROXYANISOLE], the 50% inhibitory concentration (IC50) was 966 µM in assay [1] and 34 µM in assay [2].

`O=C1/C(=C/c2ccc(O)cc2)COc2c1ccc(O)c2O`: the half-inhibitory concentration (IC50) in assay [1] came out at 26.5 µM; in assay [2] it was 8.3 µM.
